Reference: ChEMBL document CHEMBL5252539, “In vitro biological evaluation of new antimycobacterial salicylanilide-tuftsin conjugates” (Eur J Med Chem, 2017)
≈ marks a conversion by molar mass, not a printed value. Calls of active or inactive are those of the source. No cut-off for these calls is given here. *1 amine or outer side, *2 acyl side, *3 side chain or, on linkers, in order; H or OH if unused. Where a SMILES comes first, the peptide text is derived from it. [ ]: non-standard residue; d: D form. The star is where a group is joined. X1 = C/C(=N\OCC(=O)[*:2])c1ccc(N[*:1])cc1; Benzoyl(5-Br-2-OH) = O=C(c1cc(Br)ccc1O)*; Palmitoyl = CCCCCCCCCCCCCCCC(=O)*; X3 = O=C(c1cc(Cl)ccc1O)*

Tests used:
[1] = tested on: Mycobacterium tuberculosis; experiment: Antimycobacterial activity against isoniazid and rifampicin resistant Mycobacterium tuberculosis A8 ATCC 35822 assessed as reduction in bacterial growth after 28 days by serial dilution method; assay type: functional; details: A8 ATCC 35822, 672 h, time 28 day
Outline: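 Broth MIC in Sula semisynthetic medium, pH 6.5; 4-week incubation, with 21-day values […] where indicated. Drug-free inoculated bacteria served as growth control. MIC also expressed as drug content (µg/mL) = MIC (µM) × average SAL molar mass × number of SAL per conjugate / 1000.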

[2] = tested on: Mycobacterium tuberculosis; experiment: Antimycobacterial activity against isoniazid and rifampicin resistant Mycobacterium tuberculosis A8 ATCC 35822 assessed as reduction in colony forming unit after 28 days by serial dilution method; assay type: functional, organism-based; details: time 28.0 day
Outline: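 After the 4-week MIC incubation in Sula semisynthetic medium (pH 6.5), growth inhibition confirmed by plating on Löwenstein-Jensen solid medium and counting colony forming units.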

| Compound | MIC [1] [µM] | Activity [2] |
| --- | --- | --- |
| C/C(=N\OCC(=O)NCC(=O)N[C@@H](Cc1ccccc1)C(=O)N[C@@H](CC(C)C)C(=O)NCC(=O)N[C@H](C(=O)N[C@@H](CCCCN)C(=O)N1CCC[C@H]1C(=O)N[C@@H](CCCCN)C(=O)NCC(=O)O)[C@@H](C)O)c1ccc(NC(=O)c2cc(Br)ccc2O)cc1 ({Benzoyl(5-Br-2-OH)}-[X1]GFLGTKPKG-OH) | 77.3 (≈ 100 µg/mL) | Active |
| O=C(Nc1ccc(Cl)c(Cl)c1)c1cc(Br)ccc1O | 2.8 (≈ 1.01 µg/mL) |  |
| C/C(=N\OCC(=O)N[C@H](C(=O)N[C@@H](CCCCN)C(=O)N1CCC[C@H]1C(=O)N[C@@H](CCCNC(=N)N)C(=O)O)[C@@H](C)O)c1ccc(NC(=O)c2cc(Br)ccc2O)cc1 ({Benzoyl(5-Br-2-OH)}-[X1]TKPR-OH) | 112 (≈ 100 µg/mL) | Active |
| C/C(=N\OCC(=O)N[C@H](C(=O)N[C@@H](CCCCN)C(=O)N1CCC[C@H]1C(=O)N1CCC[C@H]1C(=O)N[C@@H](CCCNC(=N)N)C(=O)O)[C@@H](C)O)c1ccc(NC(=O)c2cc(Br)ccc2O)cc1 | 101 (≈ 100 µg/mL) |  |
| CC(=O)c1ccc(NC(=O)c2cc(Br)ccc2O)cc1 | 15 (≈ 5.01 µg/mL) | Active |
| O=C(Nc1ccc(C(F)(F)F)cc1)c1cc(Br)ccc1O | 2.8 (≈ 1.01 µg/mL) |  |
| C/C(=N\OCC(=O)NCC(=O)N[C@@H](Cc1ccccc1)C(=O)N[C@@H](CC(C)C)C(=O)NCC(=O)N[C@H](C(=O)N[C@@H](CCCCN)C(=O)N1CCC[C@H]1C(=O)N[C@@H](CCCCN)C(=O)NCC(N)=O)[C@@H](C)O)c1ccc(NC(=O)c2cc(Br)ccc2O)cc1 ({Benzoyl(5-Br-2-OH)}-[X1]GFLGTKPKG-NH2) | 77.4 (≈ 100 µg/mL) | Active |
| NNC(=O)c1ccncc1 [ISONIAZID] | 7.3 (≈ 1 µg/mL) | Active |
| C/C(=N\OCC(=O)N[C@H](C(=O)N[C@@H](CCCCN)C(=O)N1CCC[C@H]1C(=O)N[C@@H](CCCCN)C(=O)NCC(=O)O)[C@@H](C)O)c1ccc(NC(=O)c2cc(Br)ccc2O)cc1 ({Benzoyl(5-Br-2-OH)}-[X1]TKPKG-OH) | 109 (≈ 100 µg/mL) | Active |
| O=Cc1ccc(O)c(C(=O)Nc2ccc(C(F)(F)F)cc2)c1 | 64.7 (≈ 20 µg/mL) | Active |
| O=C(Nc1ccc(Cl)c(Cl)c1)c1cc(Cl)ccc1O | 1.6 (≈ 0.507 µg/mL) |  |
| CC(=O)c1ccc(NC(=O)c2cc(Cl)ccc2O)cc1 | 17.3 (≈ 5.01 µg/mL) | Active |
| C/C(=N\OCC(=O)N[C@H](C(=O)O)[C@@H](C)O)c1ccc(NC(=O)c2cc(Br)ccc2O)cc1 |  | Active |
| C/C(=N\OCC(=O)NCC(=O)N[C@@H](Cc1ccccc1)C(=O)N[C@@H](CC(C)C)C(=O)NCC(=O)N[C@H](C(=O)N[C@@H](CCCCN)C(=O)N1CCC[C@H]1C(=O)N1CCC[C@H]1C(=O)N[C@@H](CCCNC(=N)N)C(=O)O)[C@@H](C)O)c1ccc(NC(=O)c2cc(Br)ccc2O)cc1 | 73.5 (≈ 100 µg/mL) |  |
| CCCCCCCCCCCCCCCC(=O)NCCCC[C@H](NC(=O)[C@@H]1CCCN1C(=O)[C@H](CCCCN)NC(=O)[C@@H](NC(=O)CNC(=O)[C@H](CCCCN)NC(=O)[C@@H]1CCCN1C(=O)[C@H](CCCCN)NC(=O)[C@@H](NC(=O)CNC(=O)[C@H](CCCCN)NC(=O)[C@@H]1CCCN1C(=O)[C@H](CCCCN)NC(=O)[C@@H](NC(=O)CO/N=C(\C)c1ccc(NC(=O)c2cc(Br)ccc2O)cc1)[C@@H](C)O)[C@@H](C)O)[C@@H](C)O)C(=O)NCC(=O)N[C@H](C(=O)N[C@@H](CCCCN)C(=O)N1CCC[C@H]1C(=O)N[C@@H](CCCCN)C(=O)NCC(N)=O)[C@@H](C)O ({Benzoyl(5-Br-2-OH)}-[X1]TKPKGTKPKGTKPK(Palmitoyl)GTKPKG-NH2) |  | Active |
| CCCCCCCCCCCCCCCC(=O)NCCCC[C@H](NC(=O)[C@@H]1CCCN1C(=O)[C@H](CCCCN)NC(=O)[C@@H](NC(=O)CO/N=C(\C)c1ccc(NC(=O)c2cc(Cl)ccc2O)cc1)[C@@H](C)O)C(=O)NCC(=O)N[C@H](C(=O)N[C@@H](CCCCN)C(=O)N1CCC[C@H]1C(=O)N[C@@H](CCCCN)C(=O)NCC(=O)N[C@H](C(=O)N[C@@H](CCCCN)C(=O)N1CCC[C@H]1C(=O)N[C@@H](CCCCN)C(=O)NCC(=O)N[C@H](C(=O)N[C@@H](CCCCN)C(=O)N1CCC[C@H]1C(=O)N[C@@H](CCCCN)C(=O)NCC(N)=O)[C@@H](C)O)[C@@H](C)O)[C@@H](C)O (X3-[X1]TKPK(Palmitoyl)GTKPKGTKPKGTKPKG-NH2) |  | Active |
| O=C(Nc1ccc(C(F)(F)F)cc1)c1cc(Cl)ccc1O | 1.6 (≈ 0.505 µg/mL) |  |
| C/C(=N\OCC(=O)N[C@H](C(=O)N[C@@H](CCCCN)C(=O)N1CCC[C@H]1C(=O)N[C@@H](CCCCN)C(=O)NCC(N)=O)[C@@H](C)O)c1ccc(NC(=O)c2cc(Br)ccc2O)cc1 ({Benzoyl(5-Br-2-OH)}-[X1]TKPKG-NH2) | 109 (≈ 100 µg/mL) | Active |
| C/C(=N\OCC(=O)NCC(=O)N[C@@H](Cc1ccccc1)C(=O)N[C@@H](CC(C)C)C(=O)NCC(=O)N[C@H](C(=O)N[C@@H](CCCCN)C(=O)N1CCC[C@H]1C(=O)N[C@@H](CCCNC(=N)N)C(=O)O)[C@@H](C)O)c1ccc(NC(=O)c2cc(Br)ccc2O)cc1 | 79.1 (≈ 100 µg/mL) |  |
| C/C(=N\OCC(=O)N[C@H](C(=O)N[C@@H](CCCCN)C(=O)N1CCC[C@H]1C(=O)N[C@@H](CCCCN)C(=O)NCC(=O)N[C@H](C(=O)N[C@@H](CCCCN)C(=O)N1CCC[C@H]1C(=O)N[C@@H](CCCCN)C(=O)NCC(=O)N[C@H](C(=O)N[C@@H](CCCCN)C(=O)N1CCC[C@H]1C(=O)N[C@@H](CCCCN)C(=O)NCC(=O)N[C@H](C(=O)N[C@@H](CCCCN)C(=O)N1CCC[C@H]1C(=O)N[C@@H](CCCCN)C(=O)NCC(N)=O)[C@@H](C)O)[C@@H](C)O)[C@@H](C)O)[C@@H](C)O)c1ccc(NC(=O)c2cc(Cl)ccc2O)cc1 (X3-[X1]TKPKGTKPKGTKPKGTKPKG-NH2) |  | Active |
